Calls of active or inactive are those of the source. The calls are words filed in the database; no cut-off is given here.
Key:
[1] = system: FM3A; assay: Ability to induce dNTP pool imbalance at 41 uM dose was tested; significant imbalance in the intracellular dNTP pool in FM3A cells; format: functional, cell-based; settings: Mus musculus
[2] = system: FM3A; assay: Inhibit growth of FM3A cells by 50%; format: functional, cell-based; settings: Mus musculus
Summary of the method: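 FM3A cells were grown in ES medium with 2% heat-inactivated FBS at 37 °C under 5% CO2, seeded at about 5 × 10^4 cells/mL, and exposed to a range of drug concentrations. Cells were counted electronically after 48 h. IC50 is the concentration that reduces growth rate by 50% of control.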

[3] = Inhibit growth of KB cells by 50%; format: functional, cell-based; settings: Homo sapiens
[4] = system: P388; assay: Tested in vivo for the antitumor activity against P388 in mice after intraperitoneal administration of 100 mg/kg dose; T/C= treated/control; format: functional, Mus musculus
[5] = system: P388; assay: Tested in vivo for the antitumor activity against P388 leukemia cells in mice after intraperitoneal administration of 400 mg/kg dose; T/C= treated/control; format: functional
[6] = system: P388; settings: Mus musculus
[7] = system: P388; assay: Compound was tested in vivo for the antitumor activity against P388 in mice after intraperitoneal administration of 25 mg/kg dose; T/C= treated/control; format: functional, Mus musculus
[8] = system: P388; assay: Compound was tested in vivo for the antitumor activity against P388 in mice after intraperitoneal administration of 6.3 mg/kg dose; T/C= treated/control; format: functional, Mus musculus
[9] = system: P388; assay: Compound was tested in vivo for the antitumor activity against P388 leukemia cells in mice after intraperitoneal administration of 100 mg/kg dose; T/C= treated/control; format: functional, Mus musculus
[10] = system: FM3A; assay: Ability to induce dNTP pool imbalance at 15.0 uM dose was tested; significant imbalance in the intracellular dNTP pool in FM3A cells; settings: Mus musculus
[11] = system: P388; assay: Tested in vivo for the antitumor activity against P388 in mice after intraperitoneal administration of 200 mg/kg dose; T/C= treated/control; format: functional, Mus musculus
[12] = system: FM3A; assay: Ability to induce dNTP pool imbalance at 16.4 uM dose was tested; significant imbalance in the intracellular dNTP pool in FM3A cells; settings: Mus musculus
[13] = system: P388; assay: Compound was tested in vivo for the antitumor activity against P388 in mice after intraperitoneal administration of 3.1 mg/kg dose; T/C= treated/control; format: functional, Mus musculus
[14] = system: P388; assay: Compound was tested in vivo for the antitumor activity against P388 leukemia cells in mice after intraperitoneal administration of 12.5 mg/kg dose; T/C= treated/control
[15] = system: P388; assay: Compound was tested in vivo for the antitumor activity against P388 in mice after intraperitoneal administration of 50 mg/kg dose; T/C= treated/control; format: functional, Mus musculus
[16] = system: P388; assay: Compound was tested in vivo for the antitumor activity against P388 leukemia cells in mice after intraperitoneal administration of 25 mg/kg dose; T/C= treated/control; format: functional, Mus musculus
[17] = system: P388; assay: Compound was tested in vivo for the antitumor activity against P388 in mice after intraperitoneal administration of 12.5 mg/kg dose; T/C= treated/control; format: functional, Mus musculus
[18] = system: FM3A; assay: Ability to induce dNTP pool imbalance at 7.9 uM dose was tested; significant imbalance in the intracellular dNTP pool in FM3A cells; settings: Mus musculus
[19] = system: FM3A; assay: Compound''s ability to induce dNTP pool imbalance at 6.1 uM dose was tested; significant imbalance in the intracellular dNTP pool in FM3A cells; format: functional, cell-based; settings: Mus musculus
[20] = system: FM3A; assay: Ability to induce dNTP pool imbalance at 7.3 uM dose was tested; significant imbalance in the intracellular dNTP pool in FM3A cells; settings: Mus musculus
[21] = system: P388; assay: Compound was tested in vivo for the antitumor activity against P388 leukemia cells in mice after intraperitoneal administration of 40 mg/kg dose; T/C= treated/control; format: functional, Mus musculus
[22] = system: P388; assay: Compound was tested in vivo for the antitumor activity against P388 in mice after intraperitoneal administration of 20 mg/kg dose; T/C= treated/control; format: functional, Mus musculus
[23] = system: P388; assay: Compound was tested in vivo for the antitumor activity against P388 in mice after intraperitoneal administration of 10 mg/kg dose; T/C= treated/control; format: functional, Mus musculus
[24] = system: FM3A; assay: Ability to induce dNTP pool imbalance at 3.5 uM dose was tested; significant imbalance in the intracellular dNTP pool in FM3A cells; settings: Mus musculus
[25] = system: P388; assay: Compound was tested in vivo for the antitumor activity against P388 in mice after intraperitoneal administration of 400 mg/kg dose; T/C= treated/control; format: functional, Mus musculus
[26] = system: P388; assay: Compound was tested in vivo for the antitumor activity against P388 leukemia cells in mice after intraperitoneal administration of 5 mg/kg dose; T/C= treated/control; format: functional, Mus musculus
[27] = system: P388; assay: Compound was tested in vivo for the antitumor activity against P388 in mice after intraperitoneal administration of 2.5 mg/kg dose; T/C= treated/control; format: functional, Mus musculus
[28] = system: P388; assay: Compound was tested in vivo for the antitumor activity against P388 in mice after intraperitoneal administration of 0.6 mg/kg dose; T/C= treated/control; format: functional, Mus musculus
[29] = system: FM3A; assay: Ability to induce dNTP pool imbalance at 9.0 uM dose was tested; significant imbalance in the intracellular dNTP pool in FM3A cells; settings: Mus musculus

SMILES | Imbalance [1] | IC50 [2] | IC50 [3] | T/C [4] | T/C [5] | T/C [11] | other results
Oc1cccc2cccnc12 [OXYQUINOLINE] | significant imbalance in the intracellular dNTP pool in FM3A cells | 2100 nM | < 2.1 µM | 92% |  |  | 
CC(C)c1cccc(=O)c(O)c1 [HINOKITIOL] | significant imbalance in the intracellular dNTP pool in FM3A cells | 1100 nM | 3.5 µM |  |  |  | T/C ([5]; Mus musculus): inactive
COc1ccc(C(c2oc(CO)cc(=O)c2O)c2oc(CO)cc(=O)c2O)cc1 |  | > 249000 nM | > 249 µM |  |  |  | T/C [6]: inactive
CC(C)c1ccc(CCc2ccc(C(C)C)cc(=O)c2O)c(O)c(=O)c1 |  | 1200 nM | 8 µM |  |  |  | T/C [7]: 150%; T/C [8]: 121%; T/C [9]: 165%; Imbalance [10]: significant imbalance in the intracellular dNTP pool in FM3A cells
CC(C)c1ccc(SCCSc2ccc(C(C)C)cc(=O)c2O)c(O)c(=O)c1 |  | 4800 nM | 1.6 µM | 151% | 80% | 171% | Imbalance [12]: significant imbalance in the intracellular dNTP pool in FM3A cells
CC(C)c1ccc(CCCCCCCCc2ccc(C(C)C)cc(=O)c2O)c(O)c(=O)c1 | significant imbalance in the intracellular dNTP pool in FM3A cells | 900 nM | 4.3 µM | 107% | 110% | 110% | 
COc1ccc(C(c2ccc3cccnc3c2O)c2ccc3cccnc3c2O)cc1 | significant imbalance in the intracellular dNTP pool in FM3A cells | 10 nM | < 0.7 µM |  |  |  | T/C [13]: 111%; T/C [8]: 128%; T/C [14]: 164%
CC(C)C1=CC(=O)C(=O)/C(=C2/C=CC(C(C)C)=CC(O)=C2O)C=C1 | significant imbalance in the intracellular dNTP pool in FM3A cells | 3700 nM | 9.5 µM |  |  |  | T/C [7]: 152%; T/C [15]: 171%; T/C [9]: 143%
CC(C)c1ccc(Cc2ccc(C(C)C)cc(=O)c2O)c(O)c(=O)c1 |  | 1000 nM | < 0.9 µM |  |  |  | T/C [8]: 137%; T/C [16]: 123%; T/C [17]: 152%; Imbalance [18]: significant imbalance in the intracellular dNTP pool in FM3A cells
CCOC(c1ccc(OC)cc1)c1ccc(C(C)C)cc(=O)c1O (stereo not given) |  | 1100 nM | 1.6 µM |  | 140% | 140% | Imbalance [19]: significant imbalance in the intracellular dNTP pool in FM3A cells
CC(C)c1ccc(CCCCCCc2ccc(C(C)C)cc(=O)c2O)c(O)c(=O)c1 |  | 900 nM | 1.5 µM | 128% | 70% | 80% | T/C [7]: 110%; T/C [15]: 137%; Imbalance [20]: significant imbalance in the intracellular dNTP pool in FM3A cells
COc1ccc(C(c2ccc(C(C)C)cc(OC)c2=O)c2ccc(C(C)C)cc(OC)c2=O)cc1 |  | 14100 nM | 114 µM |  |  |  | T/C [6]: inactive
CC(C)c1ccc(COCc2ccc(C(C)C)cc(=O)c2O)c(O)c(=O)c1 |  | 80 nM | 6.2 µM |  |  |  | T/C [21]: 156%; T/C [22]: 186%; T/C [23]: 164%; Imbalance [24]: significant imbalance in the intracellular dNTP pool in FM3A cells
CC(C)c1ccc(CCCCCCCCCCCCc2ccc(C(C)C)cc(=O)c2O)c(O)c(=O)c1 | significant imbalance in the intracellular dNTP pool in FM3A cells | 1300 nM | 27.3 µM | 106% |  | 107% | T/C [25]: 105%
CC(C)c1ccc(SCCCSc2ccc(C(C)C)cc(=O)c2O)c(O)c(=O)c1 |  |  | 1.6 µM | 93% | 169% | 131% | 
COc1ccc(C(c2ccc(C(C)C)cc(=O)c2O)c2ccc(C(C)C)cc(=O)c2O)cc1 |  | 400 nM | 1.1 µM |  |  |  | T/C [26]: 173%; T/C [27]: 134%; T/C [28]: 127%; Imbalance [29]: significant imbalance in the intracellular dNTP pool in FM3A cells

From ChEMBL document CHEMBL1126143, “Synthesis and antitumor activity of tropolone derivatives. 7. Bistropolones containing connecting methylene chains” (J Med Chem, 1992)
